Experimental findings from ChEMBL document CHEMBL1629492 (Eur J Med Chem, 2010) are described below.

One may read the Ki as the equilibrium dissociation constant of an inhibitor or competing ligand from its target. As usually defined, the pKb is the Kb on a negative log10 scale, so that one unit is a factor of ten.

Experiment [1] is filed under the species Rattus norvegicus. As to the kind of experiment: Selectivity ratio of Ki for alpha1A adrenoceptor in Wistar rat vas deferens to Ki for Alpha-1B adrenoceptor in Wistar rat spleen. The experiment is classed as tissue-based.
Experiment [2] deals with T1, Alpha-1A adrenergic receptor (Rattus norvegicus, UniProt P43140).
T1 sequence (P43140 whole entry): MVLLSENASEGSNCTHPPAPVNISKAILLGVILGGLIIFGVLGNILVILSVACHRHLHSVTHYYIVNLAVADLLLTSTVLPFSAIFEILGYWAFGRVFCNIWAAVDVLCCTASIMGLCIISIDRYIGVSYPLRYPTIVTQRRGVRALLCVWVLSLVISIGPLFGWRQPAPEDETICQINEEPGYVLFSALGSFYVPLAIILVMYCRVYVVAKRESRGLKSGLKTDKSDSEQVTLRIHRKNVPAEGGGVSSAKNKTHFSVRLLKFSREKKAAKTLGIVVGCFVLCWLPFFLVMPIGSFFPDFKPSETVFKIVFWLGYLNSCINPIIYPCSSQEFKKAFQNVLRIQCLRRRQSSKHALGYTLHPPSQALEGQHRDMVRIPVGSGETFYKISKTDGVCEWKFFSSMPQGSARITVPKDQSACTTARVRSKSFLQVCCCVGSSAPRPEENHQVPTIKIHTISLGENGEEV
As to the kind of experiment: Antagonist activity at alpha1A adrenoceptor in Wistar rat vas deferens assessed as noradrenaline induced contractions after 30 mins. The experiment is classed as functional, tissue-based. Conditions: read-out: pA2 (converted). An outline of the steps: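 Prostatic portions (2 cm) of vas deferens from male Wistar rats (275–300 g) were held under 0.35 g tension in Tyrode solution at 37 °C with cocaine present. Tissues were equilibrated 45 min, primed twice with noradrenaline, then given a cumulative isotonic noradrenaline curve.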

Experiment [3] is filed under the species Rattus norvegicus. The experiment is described as follows: Selectivity ratio of EC50 for alpha1A adrenoceptor in Wistar rat vas deferens to EC50 for Alpha-1D adrenoceptor in Wistar rat thoracic aorta. The experiment is classed as tissue-based.
The species named for experiment [4] is Rattus norvegicus. As to the kind of experiment: Selectivity ratio of Ki for alpha1D adrenoceptor in Wistar rat thoracic aorta to Ki for Alpha-1B adrenoceptor in Wistar rat spleen. The experiment is classed as tissue-based.
Experiment [5] can be described thus: Selectivity ratio of Ki for human alpha1A adrenoceptor to Ki for human Alpha-1B adrenoceptor. An outline of the steps:
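Subtype selectivity is the antilog of the difference between pKi values, from [³H]prazosin displacement (0.1–0.4 nM, 30 min, 25 °C, pH 7.4) at cloned human α1a, α1b and α1d receptors in CHO membranes. Ki values came from IC50 via Cheng–Prusoff.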

The species entered for experiment [6] is Rattus norvegicus. The experiment is described as follows: Selectivity ratio of EC50 for alpha1A adrenoceptor in Wistar rat vas deferens to EC50 for Alpha-1B adrenoceptor in Wistar rat spleen. The experiment is classed as tissue-based.
The species entered for experiment [7] is Rattus norvegicus. The experiment is described as follows: Selectivity ratio of EC50 for alpha1A adrenoceptor in Wistar rat vas deferens to Ki for Alpha-1B adrenoceptor in Wistar rat spleen. The experiment is classed as tissue-based.
Experiment [8] has as its target T2, Alpha-1D adrenergic receptor (Homo sapiens, UniProt P25100).
T2 sequence (P25100 whole entry): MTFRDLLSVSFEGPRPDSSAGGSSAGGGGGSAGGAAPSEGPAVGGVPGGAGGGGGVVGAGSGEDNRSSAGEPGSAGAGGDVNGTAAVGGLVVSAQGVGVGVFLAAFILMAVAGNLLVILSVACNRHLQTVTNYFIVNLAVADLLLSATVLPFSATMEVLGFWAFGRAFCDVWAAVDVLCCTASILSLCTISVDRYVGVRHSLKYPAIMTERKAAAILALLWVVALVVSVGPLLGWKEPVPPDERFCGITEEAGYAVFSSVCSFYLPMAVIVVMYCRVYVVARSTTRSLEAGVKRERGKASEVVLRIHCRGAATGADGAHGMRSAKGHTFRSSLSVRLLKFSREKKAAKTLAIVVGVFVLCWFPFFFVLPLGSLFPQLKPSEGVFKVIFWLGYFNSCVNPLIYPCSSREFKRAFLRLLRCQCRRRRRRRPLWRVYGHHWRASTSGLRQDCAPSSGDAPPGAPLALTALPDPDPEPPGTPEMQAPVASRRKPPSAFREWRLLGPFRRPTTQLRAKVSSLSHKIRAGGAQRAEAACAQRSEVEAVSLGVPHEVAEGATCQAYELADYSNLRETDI
As to the kind of experiment: Displacement of [3H]prazosin from human Alpha-1D adrenoceptor expressed in CHO cells. The experiment is classed as cell-based. A digest of the protocol: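 Membranes ([…], as printed) from CHO cells stably expressing the cloned human α1d subtype were incubated with 0.1–0.4 nM [³H]prazosin and competing drug (1 pM upward) in 50 mM Tris-HCl, pH 7.4, for 30 min at 25 °C. Phentolamine defined non-specific binding. IC50 was converted to Ki by Cheng–Prusoff. Reported as pKi from 2–3 triplicate experiments.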
On the technique in general: Loss of bound radioactivity is the signal in a displacement assay; it reports binding, not function.

For experiment [9], the species on record is Rattus norvegicus. As to the kind of experiment: Selectivity ratio of Ki for alpha1A adrenoceptor in Wistar rat vas deferens to EC50 for Alpha-1D adrenoceptor in Wistar rat thoracic aorta. Format: tissue-based.
Experiment [10] is filed under the species Rattus norvegicus. The experiment is described as follows: Selectivity ratio of EC50 for alpha1D adrenoceptor in Wistar rat thoracic aorta to Ki for Alpha-1B adrenoceptor in Wistar rat spleen. The experiment is classed as tissue-based.
The target in experiment [11] is T3, Alpha-1B adrenergic receptor (Rattus norvegicus) (UniProt P15823).
T3 sequence (whole entry): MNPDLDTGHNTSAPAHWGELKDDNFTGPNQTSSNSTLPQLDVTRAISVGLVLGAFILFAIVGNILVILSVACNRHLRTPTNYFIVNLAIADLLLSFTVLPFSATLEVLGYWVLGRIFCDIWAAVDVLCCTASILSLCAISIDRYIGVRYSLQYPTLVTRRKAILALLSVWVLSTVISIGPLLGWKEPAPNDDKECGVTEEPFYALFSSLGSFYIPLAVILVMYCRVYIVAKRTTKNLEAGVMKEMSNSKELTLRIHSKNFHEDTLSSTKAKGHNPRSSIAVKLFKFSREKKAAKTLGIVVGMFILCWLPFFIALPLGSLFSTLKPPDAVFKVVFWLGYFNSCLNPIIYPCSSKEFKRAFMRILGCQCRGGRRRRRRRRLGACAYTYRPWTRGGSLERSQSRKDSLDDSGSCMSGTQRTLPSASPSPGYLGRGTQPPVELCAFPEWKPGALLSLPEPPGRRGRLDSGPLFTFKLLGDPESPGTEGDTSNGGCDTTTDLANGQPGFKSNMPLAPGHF
The experiment is described as follows: Antagonist activity at Alpha-1B adrenoceptor in Wistar rat spleen assessed as phenylephrine induced contractions after 30 mins. Format: functional, tissue-based. An outline of the steps: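 Spleen strips from male Wistar rats (275–300 g) were set up in a 20 mL bath of physiological salt solution (pH 7.4, 37 °C, 95% O2/5% CO2) under 1 g tension and equilibrated 2 h. Two cumulative phenylephrine curves were run, each followed by 30 min washing, then 30 min incubation with vehicle or antagonist before a third curve. Values are Schild pA2, or pKB where slopes were nonparallel; 4–6 experiments.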

Turning to `COc1ccc(C[C@@H](C)NCCOc2ccccc2OCC(F)(F)F)cc1S(N)(=O)=O`, the Selectivity ratio in the experiment listed under Rattus norvegicus [1] worked out at 4; in the experiment filed under Rattus norvegicus [3], 4; in the experiment filed under Rattus norvegicus [4] it was 1; in the experiment filed under Rattus norvegicus [6], 4; in the experiment listed under Rattus norvegicus [7] it was 4; in the experiment listed under Rattus norvegicus [9] it was 4. In the experiment listed under Rattus norvegicus [10], the Selectivity ratio is 1. Besides, the Kb in experiment [2] is 0.263 nM. In experiment [5], the Ki ratio is on record as 9. In experiment [8], the affinity corresponds to a Ki of 0.955 nM.
In the case of `COc1ccc(C[C@@H](C)NCCOc2ccccc2OCc2ccccc2)cc1S(N)(=O)=O`, the Selectivity ratio was found to be 12 in the experiment listed under Rattus norvegicus [1]; 3 in the experiment filed under Rattus norvegicus [3]; 4 in the experiment filed under Rattus norvegicus [4]; 12 in the experiment listed under Rattus norvegicus [6]; 12 in the experiment filed under Rattus norvegicus [7]; 3 in the experiment filed under Rattus norvegicus [9]. In addition, in the experiment filed under Rattus norvegicus [10], the Selectivity ratio was found to be 4. For the same compound, in experiment [5], the Ki ratio stood at 6. Besides, in [11], the pKb stood at 8.57. In experiment [8], the Ki was 0.324 nM.
For the compound `COc1ccc(C[C@@H](C)NCCOc2ccccc2OC(C)C)cc1S(N)(=O)=O`, the Selectivity ratio stood at 7 in the experiment listed under Rattus norvegicus [1]; 2 in the experiment listed under Rattus norvegicus [3]; 3 in the experiment listed under Rattus norvegicus [4]; 7 in the experiment filed under Rattus norvegicus [6]; 7 in the experiment filed under Rattus norvegicus [7]; 2 in the experiment filed under Rattus norvegicus [9]. Besides, the Selectivity ratio in the experiment filed under Rattus norvegicus [10] came to 3. Also, the Ki ratio in experiment [5] was 5. The pKb in experiment [11] is 8.81. In experiment [8], this compound had a Ki of 0.245 nM.
Take `COc1ccc(C[C@@H](C)NC[C@H]2Oc3ccccc3O[C@H]2C)cc1S(N)(=O)=O`: the Selectivity ratio in the experiment listed under Rattus norvegicus [1] came out at 1; in the experiment listed under Rattus norvegicus [3] it was 2; in the experiment filed under Rattus norvegicus [4], 0.5; in the experiment listed under Rattus norvegicus [6], 1; in the experiment listed under Rattus norvegicus [7] it was 1; in the experiment filed under Rattus norvegicus [9] it was 2. For the same compound, the Selectivity ratio in the experiment filed under Rattus norvegicus [10] came to 0.5. Further, the Kb in experiment [2] is 30.2 nM. The Ki ratio in [5] worked out at 4. Besides, the Ki in experiment [8] was 17.4 nM.
Take `COc1ccc(C[C@@H](C)NC[C@@H]2Oc3ccccc3O[C@@H]2C)cc1S(N)(=O)=O`: the Selectivity ratio in the experiment listed under Rattus norvegicus [1] worked out at 1; in the experiment filed under Rattus norvegicus [3], 1; in the experiment listed under Rattus norvegicus [4], 0.8; in the experiment filed under Rattus norvegicus [6], 1; in the experiment filed under Rattus norvegicus [7] it was 1; in the experiment listed under Rattus norvegicus [9], 1. In addition, in the experiment filed under Rattus norvegicus [10], the Selectivity ratio was 0.8. The Kb in [2] is 16.2 nM. Besides, the Ki ratio in [5] is 3. Further, the pKb in experiment [11] amounted to 7.76. The inhibition constant Ki in experiment [8] is 15.5 nM.
